An excerpt weighted towards active compounds, which were near 1.9% of everything screened.
DNA FID counter-1 – counter-screen for HCV NS3 helicase inhibitors: DNA intercalator displacement | DNA fluorescent intercalator displacement, fluorescence | inhibition, % at 7.9 µM | 290,000 tested, 0.17% active;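 further: higher means more ethidium bromide displaced from hairpin DNA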
PP1 counter – PP1-alpha (human) inhibition in PP5 counter-screen. inhibition, % at 6.7 µM. 320,000 tested, 0.9% active. purified PP1alpha, OMFP fluorescence;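 active means inhibition above the mean inhibition of all tested compounds plus 3 SD, computed separately for each screening campaign, cut at about 15% in these data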
Target sequence (P62136 whole entry, looked up): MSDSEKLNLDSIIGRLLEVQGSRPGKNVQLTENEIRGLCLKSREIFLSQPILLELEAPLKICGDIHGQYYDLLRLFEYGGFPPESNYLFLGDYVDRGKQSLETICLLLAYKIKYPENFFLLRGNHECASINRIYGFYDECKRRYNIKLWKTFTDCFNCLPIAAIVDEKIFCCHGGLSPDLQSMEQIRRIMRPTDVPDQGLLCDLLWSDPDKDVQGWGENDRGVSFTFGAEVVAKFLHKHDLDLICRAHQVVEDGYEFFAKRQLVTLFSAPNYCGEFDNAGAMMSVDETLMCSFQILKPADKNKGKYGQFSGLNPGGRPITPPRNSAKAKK
HCV NS3 hel inh – inhibitors of Hepatitis C virus NS3 helicase | NS3 helicase DNA unwinding, Cy5 molecular beacon fluorescence | inhibition, % at 10.9 µM | 290,000 tested, 0.56% active | AID 1800;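 active means inhibition above the mean of all tested compounds plus 3 SD, set per campaign, cut at about 35% in these data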
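Assay system: hepatitis C virus NS3 helicase domain fragment enzyme. Also added: annealed dual-labelled DNA beacon duplex, ATP-started. Timing: 1 h reaction at 25 °C, ATP-initiated. Technique: Cy5 fluorescence at 0 and 60 min, beacon hairpin quenching. Evaluation: % inhibition of unwinding. Replication: one well per compound.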
PP5 inh – PP5 (human) phosphatase inhibition; P53041; purified PP5c, OMFP substrate fluorescence; inhibition, % at 6.7 µM; 320,000 tested, 0.18% active; AID 1987;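 active means inhibition above the campaign's mean inhibition across all tested compounds plus 3 SD, cut at about 9.5% in these data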
HIF act – HIF pathway transcriptional activation; U2OS HRE-luciferase reporter, luminescence; normalized: DMSO 0%, desferrioxamine 100%; activation, % at 7.5 µM (by protocol); 300,000 tested, 0.32% active; AID 1910;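 active means mean activation of at least 10% of the iron chelator positive control signal, with at least half of replicates also reaching 10%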
NS3 hel confirm – HCV NS3 helicase inhibition, confirmation assay; shares compounds with HCV NS3 hel inh; NS3 helicase DNA unwinding, Cy5 molecular beacon fluorescence; inhibition, % at 10.9 µM; 1,600 tested, 31% active;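 active means inhibition above the mean of all tested compounds plus 3 SD, cutoff set per campaign, cut at about 36% in these data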
DNA FID counter-2 – displaces DNA intercalator in HCV helicase counter-screen. DNA fluorescent intercalator displacement, fluorescence. 1,600 tested, 4% active. AID 1945. inhibition, % at 7.9 µM. shares compounds with HCV NS3 hel inh;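 further: higher means more displacement of ethidium bromide from the DNA hairpin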
Of the large screens only hits and unclear results are named; the others gave an inactive call (follow-up assays come after a bar, where shown). Unless noted, no stated cut-off is given here; in the data, active means inhibition above about 37%; inactive means the rest.

COC(=O)C1=C(c2ccc(C(C)=O)cc2)C[C@@H]2CC[C@H]1N2C(=O)NC(C)C	none (no result: DNA FID counter-1, HCV NS3 hel inh, HIF act)
O=C(c1cc(Br)ccc1Cl)N1CCC2(CC1)OCCO2	HIF act 421
O=C(CSC1c2ccccc2-c2ccccc21)N/N=C/c1ccccc1O	HIF act 9.9
O=c1c2ccccc2[nH]c(=S)n1-c1ccc(Br)cc1	PP1 counter 20
CC(C)(C)C(=O)OC[N+](C)(C)CCOC(=O)C(O)(c1ccccc1)C1CCCC1 (centres undefined)	none
COC(=O)C1=Nc2ccccc2/C1=C\c1c(O)n(-c2cc(OC)ccc2OC)c(=O)[nH]c1=O	HIF act 548
O=C1NC(=O)N(c2ccccc2)C(=O)/C1=C\c1ccc([N+](=O)[O-])o1	none
Cc1nc2ccccc2c(=O)n1/N=C/c1cc(Br)cc(Br)c1O	HIF act 181 (no result: DNA FID counter-1, HCV NS3 hel inh)
CCCCCSc1cc(OC)c(CCN(C)C)cc1OC	DNA FID counter-1 37
COC(=O)C1=C(c2ccc(OC(F)(F)F)cc2)C[C@@H]2CC[C@H]1N2C(=O)N1CCOCC1	none (no result: DNA FID counter-1, HCV NS3 hel inh, HIF act)
Cc1ccc(Oc2cc(NN3CCCCC3)c([N+](=O)[O-])cc2[N+](=O)[O-])c([N+](=O)[O-])c1	none
COC(=O)C1=C(c2ccc(F)cc2F)C[C@@H]2CC[C@H]1N2C(=O)NCCOc1ccccc1	none (no result: DNA FID counter-1, HCV NS3 hel inh, HIF act)
CC[N+](C)(CC)CCCCOc1ccc2c(c1)C(=O)c1cc(OCCCC[N+](C)(CC)CC)ccc1-2	DNA FID counter-1 88
Cc1cc(C)cc(-n2c(O)c(C=Nc3ccc(N4CCOCC4)cc3)c(=O)[nH]c2=S)c1	none
CCOc1ccccc1CN1C2CCC1CC(c1ccc(C)cc1)C2 (centres undefined)	none
Cc1ccc(OC(F)F)c(N2C(=O)C3C4CCC(O4)C3C2=O)c1 (centres undefined)	none (no result: DNA FID counter-1, HCV NS3 hel inh, HIF act)
C=C(C)[C@@]12OC3(c4ccccc4)O[C@@H]1C1[C@@H]4O[C@]4(CO)[C@@H](O)[C@]4(O)C(=O)C(C)=C[C@H]4[C@@]1(O3)[C@H](C)[C@H]2OC(=O)/C=C/C=C/c1ccccc1 (some centres undefined)	none (no result: DNA FID counter-1, HCV NS3 hel inh)
NCc1cc(=O)[nH]o1	none (no result: DNA FID counter-1, HCV NS3 hel inh, HIF act)
FC(F)(F)c1ccc2c(c1)NP(=S)(N1CCOCC1)c1nccn1-2 (centres undefined)	HIF act 69
Cn1ncnc2c(=O)n(C)c(=O)nc1-2	PP1 counter 38, PP5 inh 13 (no result: DNA FID counter-1, HCV NS3 hel inh)
COC(=O)C1=C(c2c(C)noc2C)C[C@@H]2CC[C@H]1N2C(=O)NCCOc1ccc(OC)cc1	none (no result: DNA FID counter-1, HCV NS3 hel inh, HIF act)
CCCC(CCC)C(=O)OC[N+](C)(C)CCOC(=O)C(O)(c1ccccc1)C1CCCC1 (centres undefined)	DNA FID counter-1 41
C[n+]1c(-c2ccccc2)c2cc(N)ccc2c2ccc(N)cc21	DNA FID counter-1 38
Cc1nc2ccccc2c(=O)n1-c1ccc(Br)cn1	none
O=c1[nH]c(=S)n(-c2ccccc2F)c(O)c1C=Nc1ccc(N2CCOCC2)cc1	HCV NS3 hel inh 54 | NS3 hel confirm inactive | DNA FID counter-2 inactive
Cc1ccc(N=C(N(C)C)P(=O)(N(C)C)N(C)C)cc1	DNA FID counter-1 56
Cn1c(NN=O)nc2ccccc21	HIF act 66
O=C(CSC1c2ccccc2-c2ccccc21)N/N=C/c1ccc(C(=O)O)cc1	none
CCN(CC)CCNCc1nc2ccccc2c(=O)n1-c1ccc(F)cc1	HIF act 60
NNC(=O)CN1C(=O)CN=C(c2ccccc2)c2cc(Br)ccc21	HCV NS3 hel inh 54 | NS3 hel confirm inactive | DNA FID counter-2 inactive
CCN(CC)c1ccc(N=Cc2c(O)n(-c3ccc(Cl)cc3)c(=O)[nH]c2=O)cc1	none
O=C(COc1ccc2ccc(=O)oc2c1)N1CCC(C(=O)O)(c2ccccc2)CC1	none
Cc1ccc(-n2c(CNCc3ccc(F)cc3)nc3ccccc3c2=O)cc1	none (no result: PP1 counter, PP5 inh)
CC1(C)C2CC=C(CN3CCOCC3)C1C2 (centres undefined)	DNA FID counter-1 91
CC(=O)N1CCN(c2ccc(N=Cc3c(O)n(-c4ccc(Cl)cc4)c(=O)[nH]c3=O)cc2)CC1	HCV NS3 hel inh 43 | NS3 hel confirm inactive | DNA FID counter-2 inactive
C/C=C1/C[N+]2(C)CCC34C(=C(C=O)[C@H]1C[C@@H]32)Nc1ccccc14 (some centres undefined)	none (no result: DNA FID counter-1, HCV NS3 hel inh, HIF act)
CN(C)C(=O)Oc1ccc2c(c1)O/C(=C\c1cccc(Cl)c1)C2=O	none
CCCCn1c(N)c(C(=O)NCCN2CCOCC2)c2nc3ccccc3nc21	none
Cc1cc2c(C(C)C)c(O)c(O)c(C=O)c2c(O)c1-c1c(C)cc2c(C(C)C)c(O)c(O)c(C=O)c2c1O	HCV NS3 hel inh 37 (no result: PP1 counter, PP5 inh, HIF act)
Cc1ccc(N2C(=O)CC(=O)NC2=O)cc1Cl	HCV NS3 hel inh 45 | NS3 hel confirm inactive | DNA FID counter-2 inactive
O=C1NC(=O)C(=C/C=C/c2coc3ccc(Br)cc3c2=O)C(=O)N1	HCV NS3 hel inh 48
CCOc1cccc(N2C(=O)CC(=O)NC2=O)c1	HCV NS3 hel inh 59 | NS3 hel confirm inactive | DNA FID counter-2 inactive
Nc1ccc2ccc3cccc[n+]3c2c1	none
COC(=O)C1=C(c2ccccc2OCc2ccccc2)C[C@@H]2CC[C@H]1N2C(=O)NCc1cccc(C(F)(F)F)c1	none (no result: DNA FID counter-1, HCV NS3 hel inh, HIF act)
COC(=O)[C@]12OC[C@]34C([C@@H](O)[C@@H]1O)[C@]1(C)CC(=O)C(O)=C(C)[C@@H]1C[C@H]3OC(=O)[C@H](O)[C@@H]24 (some centres undefined)	HIF act 21 (no result: DNA FID counter-1, HCV NS3 hel inh)
CN1CCN(Cc2cn(C)c3ccccc23)CC1CCO (centres undefined)	none
CCc1ccc(N2C(=O)NC(=O)/C(=C\C=C\c3ccco3)C2=O)cc1	none
CN1CCc2cc3c(c4c2C1Cc1ccccc1-4)OCO3 (centres undefined)	HCV NS3 hel inh 44 | NS3 hel confirm inactive | DNA FID counter-2 82
CN1CCC(N(C)c2nc(-c3ccc([N+](=O)[O-])cc3)nc3ccccc23)CC1	DNA FID counter-1 46 (no result: PP1 counter, PP5 inh)
O=[N+]([O-])NC1=NCCN1Cc1ccc(Cl)nc1	none
CC(C)c1ccc(N2C(=O)NC(=O)/C(=C/C=C/c3ccco3)C2=O)cc1	PP1 counter 17
CCCCn1c(NC(=O)c2ccc(Br)o2)c(C(=O)OCC)c2nc3ccccc3nc21	PP5 inh 13
Cc1ccc(OP(=O)(O)Oc2ccc(C)cc2)cc1	none
COc1ccc2c(c1)/C(=C/c1cnc[nH]1)C(=O)N2	HIF act 9.9
O=c1[nH]c(=S)n(-c2ccc(Br)cc2)c(O)c1C=Nc1ccc(N2CCOCC2)cc1	HCV NS3 hel inh 37 | NS3 hel confirm inactive | DNA FID counter-2 inactive
CCCCCSc1cc(O)c(C(CNC)C(C)C)cc1OC (centres undefined)	none
Cc1ccc(N=C(/N=C(\N)N[N+](=O)[O-])Nc2ccc(C)cc2)cc1	none (no result: DNA FID counter-1, HCV NS3 hel inh)

Assay outcomes (PubChem BioAssay)
